According to ChEMBL document CHEMBL4828720, “Macrocyclic Immunoproteasome Inhibitors as a Potential Therapy for Alzheimer's Disease” (J Med Chem, 2021):
The source made the active and inactive calls. The rule behind the calls is not given here.

Tests used:
[1] = target: T1, Proteasome subunit beta type-9 (Homo sapiens, UniProt P28065); experiment: Inhibition of human 20S proteasome LMP2 using Ac-PAL-AMC as fluorogenic substrate measured every minute for 1 hr by fluorescence assay
T1 sequence (P28065 whole entry): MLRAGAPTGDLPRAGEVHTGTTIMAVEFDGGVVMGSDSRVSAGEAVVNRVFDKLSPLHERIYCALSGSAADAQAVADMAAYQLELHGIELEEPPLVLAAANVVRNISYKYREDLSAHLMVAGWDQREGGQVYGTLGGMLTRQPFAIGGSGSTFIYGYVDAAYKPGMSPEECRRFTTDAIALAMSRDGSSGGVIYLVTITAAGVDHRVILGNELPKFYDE
Summary of the method: (§1)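 Preincubated 1 h with inhibitor at 3-10,000 nM (8 concentrations). Substrates at 100 μM: Ac-PAL-AMC (LMP2), Ac-nLPnLD-AMC (Y), Ac-ANW-AMC (LMP7). Ac-WLA-AMC (X) at 20 μM. AMC fluorescence (360/460 nm) read each minute for 1 h; 3 replicates.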

[2] = Inhibition of human 20S proteasome X using Ac-WLA-AMC as fluorogenic substrate measured every minute for 1 hr by fluorescence assay
Summary of the method: as §1, with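 “Purified human 20S constitutive or immunoproteasome, 50 ng in 20 mM Tris-HCl, 0.5 mM EDTA, 0.035% SDS, pH 8.0. Preincubated” for “Preincubated”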

[3] = target: T1, Proteasome subunit beta type-9; experiment: Inhibition of human 20S proteasome LMP2 activity in human RPMI-8226 cells using Ac-PAL-AMC as fluorogenic substrate incubated for 72 hrs by fluorescence assay; format: cell-based
Homo sapiens = species: Homo sapiens; experiment: Selectivity index, ratio of IC50 for inhibition of human 20S proteasome LMP2 activity in human RPMI-8226 cells overexpressing ABCB1 to IC50 for inhibition of human 20S proteasome LMP2 activity in human RPMI-8226 cells; format: cell-based
Summary of the method: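 Carfilzomib-resistant RPMI 8226/ABCB1 line, kept drug-free for two weeks, alongside parental RPMI 8226. Cells exposed to varying inhibitor concentrations for 72 h, n=3 per concentration. Lysates (5 μg protein, pH 8.0 Tris/EDTA/0.035% SDS buffer) read with 100 μM Ac-PAL-AMC at ex 360/em 460 nm every minute for 1 h. IC50 from curve fitting, mean ± SD.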

[4] = target: T2, Proteasome subunit beta type-9 (Homo sapiens) (UniProt P28065); experiment: Inhibition of human 20S proteasome LMP2 activity in human NCI/ADR-RES cells overexpressing ABCB1 using Ac-PAL-AMC as fluorogenic substrate incubated for 72 hrs in presence and absence of verapamil by fluorescence assay; format: cell-based
T2 sequence (whole entry): T1 sequence (P28065 whole entry)

[5] = Metabolic stability in ICR mouse whole blood at 1 uM measured upto 30 mins by LC-MS/MS analysis; format: ADME, tissue-based; conditions: 0.5 h
Summary of the method: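 Tissues from male ICR mice, 7 weeks old. Heparinized (25 IU/mL) whole blood, or liver homogenized in ice-cold PBS, prewarmed to 37 °C and spiked to a final 1 μM. Samples taken at 0, 10 and 30 min (blood) or 0, 10 and 20 min (liver). […] Remaining drug quantified by C18 LC-MS/MS.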

[6] = target: T3, Proteasome subunit beta type-9 (Mus musculus) (UniProt P28076); experiment: Inhibition of LMP2 in ICR mouse brain homogenate at 10 mg/kg, iv after 1 hr; format: organism-based
T3 sequence (whole entry): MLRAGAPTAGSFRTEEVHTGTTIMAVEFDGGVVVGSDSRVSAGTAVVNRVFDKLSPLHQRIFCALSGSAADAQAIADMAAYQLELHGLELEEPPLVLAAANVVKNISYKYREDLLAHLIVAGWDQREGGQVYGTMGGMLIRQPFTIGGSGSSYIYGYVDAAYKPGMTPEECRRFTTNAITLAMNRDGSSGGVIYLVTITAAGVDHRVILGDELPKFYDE
Summary of the method: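 ICR mice received a single intravenous dose of 10 mg/kg. Brain homogenates taken at 1 h post-dose were assayed for compound level and for LMP2 activity.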

Mus musculus [7] = experiment: Cognitive enhancing effect in Tg2576 mouse assessed as shorter distances travelled before reaching the escape platform at 10 mg/kg, iv administered twice weekly and measured after 5 days by Morris water maze test; format: functional, organism-based; conditions: time 5.0 day
Summary of the method: (§2)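 Tg2576 mice, 9 months old, given 10 mg/kg twice weekly for 3 weeks. Morris water maze in 25 ± 1 °C water, platform hidden 1-1.5 cm below surface. Three 60-s trials a day from randomized start points for 5 days. Swim paths tracked from an overhead camera. Single probe trial on day 6 scored as time in target quadrant. n=5 treated, n=12 control on days 4-5; Student's t-test.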

Mus musculus [8] = experiment: Cognitive enhancing effect in Tg2576 mouse assessed as reduction in escape latency at 10 mg/kg, iv administered twice weekly and measured after 5 days by Morris water maze test; format: functional, organism-based; conditions: time 5.0 day; summary of the method: as §2
Mus musculus [9] = experiment: Cognitive enhancing effect in Tg2576 mouse assessed as latency to enter dark compartment at 10 mg/kg, iv administered twice weekly and measured on 7 and 8 days by step-through passive avoidance test; format: functional, organism-based; conditions: time 7-8 day
Summary of the method: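 Tg2576 mice (9-month-old), 10 mg/kg twice weekly for 3 weeks. Step-through passive avoidance run 48 h after the probe test. Learning trial: 0.45 mA, 3 s shock on entering the dark room. Testing trial 24 h later (day 8) without shock, timed as latency to re-enter the dark chamber from the lighted compartment. n=5; Student's t-test.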

Mus musculus [10] = species: Mus musculus; experiment: Protection against inflammation-triggered RPE degeneration in Tg2576 mouse by immunostaining based confocal microscopic analysis; format: functional, organism-based
Summary of the method: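 RPE collected after behavioral testing from treated Tg2576 mice and from age-matched non-transgenic ICR mice. Eyecups dissected in ice-cold PBS and retina removed. Tissue permeabilized with 0.2% Triton X-100 for 15 min, blocked with 3% BSA, then anti-β-catenin (1:100) overnight at 4 °C. Alexa 555 secondary 2 h, imaged by confocal microscopy.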

[11] = Toxicity in Tg2576 mouse; conditions: in vivo
[12] = Toxicity in ICR mouse; conditions: in vivo
[13] = target: Proteasome subunit beta type-9 (Mus musculus) (UniProt P28076); experiment: Inhibition of LMP2 in mouse BV-2 cells
[14] = target: Proteasome subunit beta type-9 (Mus musculus) (UniProt P28076); experiment: Inhibition of LMP2 in mouse BV-2 cells assessed as reduction in LPS-stimulated IL-1alpha release by ELISA
[15] = test system: Proteasome subunit beta type-9 (Canis lupus familiaris); experiment: Inhibition of canine 20S proteasome LMP2 activity in MDCK-II cells using Ac-PAL-AMC as fluorogenic substrate by fluorescence assay

For `C[C@]1(C(=O)[C@H](Cc2ccccc2)NC(=O)[C@@H]2Cc3ccc(cc3)OCCCCCCCC(=O)N3CCC[C@H]3C(=O)N2)CO1`, the IC50 [1] was 0.184 µM, the IC50 [2] was 4.64 µM and the IC50 [3] was 0.0327 µM. The Ratio IC50 (Homo sapiens) was 3.3, the inhibition [4] was “Active” and the Stability [5] was “Stable”. The inhibition [6] was “inactive”, the Activity (Mus musculus [7]) was “Active” and the Activity (Mus musculus [8]) was “Active”. The Activity (Mus musculus [9]) was “Active”, the Activity (Mus musculus [10]) was “Active” and the Activity [11] was “Non-Toxic”. The Activity [12] was “Non-Toxic”, the inhibition [13] was “Active” and the inhibition [14] was “Active”. For the same compound, the inhibition [15] was “Active”.
